Test results: ChEMBL document CHEMBL1132111, “Design and synthesis of novel alpha(1)(a) adrenoceptor-selective antagonists. 4. Structure-activity relationship in the dihydropyrimidine series” (J Med Chem, 1999)
Values joined by “and” are separate entries in the source; they are usually repeats but may differ in a detail not shown here. Identical values can stand only once.

Key:
[1] = target: T1, Alpha-1D adrenergic receptor (Homo sapiens, UniProt P25100); assay: Binding affinity against Alpha-1D adrenergic receptor (recombinant human receptor) using [3H]-prazosin.
T1 sequence (P25100 whole entry): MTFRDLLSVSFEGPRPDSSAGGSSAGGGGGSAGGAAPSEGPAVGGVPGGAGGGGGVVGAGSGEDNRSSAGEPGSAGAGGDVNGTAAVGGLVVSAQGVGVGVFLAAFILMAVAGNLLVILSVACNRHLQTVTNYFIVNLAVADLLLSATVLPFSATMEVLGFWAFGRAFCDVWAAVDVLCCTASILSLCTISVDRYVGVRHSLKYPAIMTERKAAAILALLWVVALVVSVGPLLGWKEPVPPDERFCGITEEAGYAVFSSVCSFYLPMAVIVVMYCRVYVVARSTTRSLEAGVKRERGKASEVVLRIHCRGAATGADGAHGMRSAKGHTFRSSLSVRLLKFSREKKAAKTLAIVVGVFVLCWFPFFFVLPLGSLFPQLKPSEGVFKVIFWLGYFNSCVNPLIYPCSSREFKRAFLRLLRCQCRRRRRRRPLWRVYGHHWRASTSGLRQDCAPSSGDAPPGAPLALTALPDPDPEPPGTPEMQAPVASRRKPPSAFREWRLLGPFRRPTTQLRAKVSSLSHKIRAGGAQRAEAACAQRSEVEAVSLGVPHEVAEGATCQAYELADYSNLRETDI

[2] = target: T2, Alpha-1B adrenergic receptor (Homo sapiens, UniProt P35368); assay: Binding affinity against Alpha-1B adrenergic receptor (recombinant human receptor) using [3H]prazosin.
T2 sequence (P35368 whole entry): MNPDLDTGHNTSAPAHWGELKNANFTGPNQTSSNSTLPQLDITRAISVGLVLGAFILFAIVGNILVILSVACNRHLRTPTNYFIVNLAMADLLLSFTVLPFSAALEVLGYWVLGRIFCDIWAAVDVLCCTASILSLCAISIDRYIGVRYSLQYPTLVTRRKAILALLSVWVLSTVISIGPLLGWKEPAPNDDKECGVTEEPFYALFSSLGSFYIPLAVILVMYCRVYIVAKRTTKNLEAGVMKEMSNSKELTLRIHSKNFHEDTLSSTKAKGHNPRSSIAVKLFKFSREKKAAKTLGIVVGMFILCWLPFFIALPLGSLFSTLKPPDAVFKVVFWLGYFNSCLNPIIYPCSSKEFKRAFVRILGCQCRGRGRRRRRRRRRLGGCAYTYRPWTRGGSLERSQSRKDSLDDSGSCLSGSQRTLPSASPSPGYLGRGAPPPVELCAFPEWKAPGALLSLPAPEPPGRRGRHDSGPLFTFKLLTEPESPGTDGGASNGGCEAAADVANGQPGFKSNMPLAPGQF

[3] = Selectivity against alpha-1a receptor over alpha-2a,b,c adrenoceptors
Outline: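 Binding affinities (Ki, nM) measured at recombinant human α1a and α2a, α2b and α2c adrenoceptors; fold selectivity expressed as the ratio of α2 subtype Ki to α1a Ki.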

[4] = target: T3, Alpha-1A adrenergic receptor (Homo sapiens, UniProt P35348); assay: Binding affinity against Alpha-1A adrenergic receptor (recombinant human receptor) using [3H]prazosin.
T3 sequence (P35348 whole entry): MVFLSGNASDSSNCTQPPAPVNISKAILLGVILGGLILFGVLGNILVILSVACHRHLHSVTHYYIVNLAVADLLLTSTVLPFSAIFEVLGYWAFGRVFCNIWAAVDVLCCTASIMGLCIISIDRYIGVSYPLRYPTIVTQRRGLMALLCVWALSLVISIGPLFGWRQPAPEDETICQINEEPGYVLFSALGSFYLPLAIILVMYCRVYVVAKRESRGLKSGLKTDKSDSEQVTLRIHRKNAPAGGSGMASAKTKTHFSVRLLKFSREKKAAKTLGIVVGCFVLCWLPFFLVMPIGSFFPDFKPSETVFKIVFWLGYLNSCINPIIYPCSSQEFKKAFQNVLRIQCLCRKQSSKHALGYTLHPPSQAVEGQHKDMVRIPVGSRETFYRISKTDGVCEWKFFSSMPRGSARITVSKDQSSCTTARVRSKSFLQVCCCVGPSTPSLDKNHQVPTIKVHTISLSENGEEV

Canis familiaris [5] = assay: Area under curve at a peroral dose of 3 mg/kg in dog; format: ADME, organism-based, Canis lupus familiaris; parameters: dose 3 mg/kg, route oral; conditions: in vivo, po
Outline: (§1)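 Each compound dosed once intravenously at 1 mg/kg and orally at 3 mg/kg. Exposure read as plasma area under the concentration-time curve, reported in µmol min/L.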

Rattus norvegicus [6] = assay: Area under curve at a peroral dose of 3 mg/kg in rat; format: ADME, organism-based; parameters: dose 3 mg/kg, route oral; conditions: in vivo, po; outline: as §1
Canis familiaris [7] = assay: Area under curve at an iv dose of 1 mg/kg in dog; format: ADME, organism-based, Canis lupus familiaris; parameters: dose 1 mg/kg, route intravenous; conditions: in vivo; outline: as §1
Rattus norvegicus [8] = assay: Area under curve at an iv dose of 1 mg/kg in rat; format: ADME, organism-based; parameters: dose 1 mg/kg, route intravenous; conditions: in vivo; outline: as §1
[9] = Plasma half life in dog; format: ADME, organism-based, Canis lupus familiaris
[10] = Plasma half life in rat; format: ADME, organism-based
[11] = Bioavailability in dog(iv: 1 mg/kg); format: ADME, organism-based, Canis lupus familiaris; conditions: in vivo
[12] = Bioavailability in rat; format: ADME, organism-based; conditions: in vivo
Rattus norvegicus [13] = organism: Rattus norvegicus; assay: Antagonistic activity inhibiting phenylephrine induced contractions in isolated rat prostate.; format: functional, Prostate gland
[14] = Selectivity for alpha-1a receptor against rat L-type calcium channel by [3H]nitrendipine binding
[15] = Bioavailability in dog; format: ADME, organism-based, Canis lupus familiaris; conditions: in vivo
[16] = target: T1, Alpha-1D adrenergic receptor; assay: Binding affinity against isolated human aorta using [3H]- prazosin.; format: tissue-based
[17] = target: T3, Alpha-1A adrenergic receptor; assay: Binding affinity against isolated human prostate using [3H]- prazosin.; format: tissue-based, Prostate gland
[18] = target: T4, Alpha-1A adrenergic receptor (Rattus norvegicus, UniProt P43140); assay: Binding affinity against isolated rat prostate using [3H]- prazosin.; format: tissue-based, Prostate gland
T4 sequence (P43140 whole entry): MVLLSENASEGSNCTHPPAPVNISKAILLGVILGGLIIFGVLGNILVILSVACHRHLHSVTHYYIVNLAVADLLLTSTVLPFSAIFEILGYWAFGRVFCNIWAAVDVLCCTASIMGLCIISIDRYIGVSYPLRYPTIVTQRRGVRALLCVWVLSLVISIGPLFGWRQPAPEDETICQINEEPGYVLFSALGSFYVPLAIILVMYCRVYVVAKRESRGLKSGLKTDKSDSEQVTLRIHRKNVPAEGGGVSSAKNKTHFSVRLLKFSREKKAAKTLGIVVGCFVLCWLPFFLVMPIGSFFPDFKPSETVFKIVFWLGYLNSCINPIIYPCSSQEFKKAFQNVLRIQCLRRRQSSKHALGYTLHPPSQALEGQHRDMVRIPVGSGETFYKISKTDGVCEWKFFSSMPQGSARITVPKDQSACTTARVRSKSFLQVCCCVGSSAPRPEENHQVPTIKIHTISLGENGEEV

Structure (SMILES)	Ki [1]	Ki [2]	Fold selective [3]	Ki [4]	other results
COC(=O)C1=C(C)N=C(C)N(CCCCCN2CCC(C(=O)OC)(c3ccccc3)CC2)C1c1ccc(F)c(F)c1 (centres undefined)	0.55 µM and 0.18 µM	0.7 µM and 0.19 µM	–	–	–
COC(=O)C1=C(C)N=C(C)N(CCC[C@@H](C)CN2CCN(c3ccccc3C(N)=O)CC2)C1c1ccc(F)c(F)c1 (single isomer, unassigned; (+))	1.7 µM	1.5 µM	< 10	0.02 µM	–
COC(=O)C1(c2ccccc2)CCN(CCCCCN2C(C)=NC(C)=C(C(N)=O)C2c2ccc(F)cc2F)CC1 (centres undefined)	0.69 µM	0.41 µM	< 10	0.0042 µM	–
COC(=O)C1=C(C)N=C(C)N(CCC[C@H](C)CN2CCN(c3ccccc3C(N)=O)CC2)C1c1ccc(F)c(F)c1 (some centres undefined)	1.7 µM	0.81 µM	< 100	0.0035 µM	–
COC(=O)C1=C(C)N=C(C)N(CCCCN2CCC(C(=O)OC)(c3ccccc3)CC2)C1c1ccc(F)c(F)c1 (centres undefined)	0.61 µM	0.44 µM	< 80	0.0036 µM	–
CNC(=O)C1=C(C)N=C(C)N(CCCCCN2CCC(C(=O)OC)(c3ccccc3)CC2)C1c1ccc(F)cc1F (centres undefined)	1.9 µM	0.87 µM	< 80	0.014 µM	–
COC(=O)C1=C(C)N=C(C)N(CCCCCN2CCC(c3ccccc3C(F)(F)F)CC2)C1c1ccc(F)c(F)c1 (centres undefined)	1.1 µM	0.5 µM	–	0.0011 µM	Selectivity [14]: < 100
COC(=O)C1=C(C)N=C(C)N(CCCCCN2CCC(C(=O)OC)(c3ccccc3)CC2)C1c1ccc(F)cc1F (centres undefined)	0.7 µM	0.16 µM	> 1000	0.0005 µM	–
COC(=O)C1=C(C)NC(=O)N(CCCCCN2CCC(C(=O)OC)(c3ccccc3)CC2)C1c1ccc(F)c(F)c1 (centres undefined)	–	–	> 1000	–	–
COC(=O)C1=C(C)N=C(C)N(CCCCCN2CCN(c3ccccc3C(N)=O)CC2)C1c1ccc(F)c(F)c1 (centres undefined)	0.58 µM	0.24 µM	–	0.0006 µM	AUC (Rattus norvegicus [6]): 4 uM min l-1; AUC (Rattus norvegicus [8]): 5 uM min l-1; half-life [9]: 4 h; half-life [10]: 2.1 h; bioavailability [15]: < 10%; bioavailability [12]: 21%; Kb (Rattus norvegicus [13]): 0.007 µM
COC(=O)C1=C(C)N=C(C)N(CCC[C@H](C)CN2CCC(C(=O)OC)(c3ccccc3)CC2)C1c1ccc(F)c(F)c1 (single isomer, unassigned; (+))	0.91 µM	0.43 µM	< 50	0.0016 µM	–
COC(=O)C1=C(C)N=C(C)N(Cc2cccc(CN3CCC(C(=O)OC)(c4ccccc4)CC3)c2)C1c1ccc(F)c(F)c1 (centres undefined)	0.57 µM	0.32 µM	> 130	0.0068 µM	–

The next lines start with results.

Ki [1]	Ki [2]	Fold selective [3]	Ki [4]	Structure (SMILES)	other results
0.22 µM	0.093 µM	> 300	0.0004 µM	COC(=O)C1=C(C)N=C(C)N(CCCCCN2CCC(c3ccccc3)CC2)C1c1ccc(F)c(F)c1 (centres undefined)	–
1.6 µM	1.7 µM	< 10	0.022 µM	COC(=O)C1=C(C)N=C(C)N(CCC[C@@H](C)CN2CCC(C#N)(c3ccccc3)CC2)C1c1ccc(F)c(F)c1 (some centres undefined)	–
1.1 µM	0.49 µM	> 300	0.001 µM	COC(=O)C1=C(C)N=C(C)N(CCCCCN2CCC(C#N)(c3ccccc3)CC2)C1c1ccc(F)c(F)c1 (centres undefined)	–
0.079 µM	0.034 µM	> 100	0.0005 µM	COC(=O)C1=C(C)N=C(C)N(CCCCCN2CCN(c3ccccc3C(=O)OC)CC2)C1c1ccc(F)c(F)c1 (centres undefined)	–
1.1 µM	0.48 µM	> 120	0.0012 µM	COC(=O)C1=C(C)N=C(C)N(CCC[C@H](C)CN2CCC(C#N)(c3ccccc3)CC2)C1c1ccc(F)c(F)c1 (some centres undefined)	–
0.44 µM	0.25 µM	–	0.0001 µM	COC(=O)C1=C(C)N=C(C)N(CCCCCN2CCC(c3ccc(C)cc3)(c3ccccc3C)CC2)C1c1ccc(F)c(F)c1 (centres undefined)	AUC (Canis familiaris [5]): 8 uM min l-1; AUC (Rattus norvegicus [6]): 21 uM min l-1; AUC (Canis familiaris [7]): 11 uM min l-1; AUC (Rattus norvegicus [8]): 35 uM min l-1; half-life [9]: 0.5 h; half-life [10]: 4.7 h; bioavailability [11]: 8%; bioavailability [12]: 17%; Kb (Rattus norvegicus [13]): 0.027 µM
0.68 µM	0.4 µM	> 4000	0.0004 µM	COCC1=C(C(=O)OC)C(c2ccc(F)c(F)c2)N(CCCCCN2CCC(C#N)(c3ccccc3)CC2)C(C)=N1 (centres undefined)	–
0.065 µM	0.067 µM	< 100	0.0004 µM	COC(=O)C1=C(C)N=C(C)N(CCCCCN2CCN(c3ccccc3OC)CC2)C1c1ccc(F)c(F)c1 (centres undefined)	–
0.12 µM	0.14 µM	> 100	0.0003 µM	COC(=O)C1=C(C)N=C(C)N(CCCCCN2CCC(c3ccccc3OC)CC2)C1c1ccc(F)c(F)c1 (centres undefined)	–
0.48 µM	0.31 µM	> 700	0.0004 µM	COCC1=NC(C)=C(C(=O)OC)C(c2ccc(F)c(F)c2)N1CCCCCN1CCC(C#N)(c2ccccc2)CC1 (centres undefined)	–
0.18 µM	0.1 µM	–	0.0004 µM	COC(=O)C1=C(C)N=C(C)N(CCCCCN2CCC(c3ccccc3)(c3ccccc3)CC2)C1c1ccc(F)c(F)c1 (centres undefined)	Ki [16]: 0.11 µM; Ki [17]: 0.00033 µM; Ki [18]: 0.00097 µM; Kb (Rattus norvegicus [13]): 0.06 µM
